In ChEMBL document CHEMBL5370673 (ACS Med Chem Lett, 2023):
Calls of active or inactive are those of the source. The rule behind the calls is not given here.

Columns and labels:
Schistosoma mansoni [1] = test: Antischistosomal activity against Schistosoma mansoni assessed as maximal effect at <= 320 uM; format: functional, organism-based
Schistosoma mansoni [2] = test: Antischistosomal activity against Schistosoma mansoni infected in CF1/W74 mouse assessed as reduction in parasitic flatworms viability at 500 mg/kg administered for 5 days relative to control; format: functional
Rodentolepis nana [3] = test: Anti-cestodal activity against Hymenolepis nana infected in CF1/W74 mouse assessed as reduction in parasitic flatworms at 500 mg/kg relative to control; format: functional; parameters: scale not given: the % may be the effect or the level left
[4] = Activation of Schistosoma mansoni in TRPM binding site of PZQ expressed in HEK293 cells assessed as effect in cytosolic Ca2+ level measured for 250 sec by […] NW staining based FLIPR assay; format: cell-based
[5] = Activation of Echinococcus granulosus in TRPM binding site of PZQ expressed in HEK293 cells assessed as effect in cytosolic Ca2+ level measured for 250 sec by […] NW staining based FLIPR assay; format: cell-based
[6] = Activation of Mesocestoides corti in TRPM binding site of PZQ expressed in HEK293 cells assessed as effect in cytosolic Ca2+ level measured for 250 sec by […] NW staining based FLIPR assay; format: cell-based
Method in brief: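 HEK293 cells transiently transfected with the individual TRPMPZQ ortholog (S. mansoni, E. granulosus or M. corti). Cytosolic Ca2+ change read by fluorescence reporter (FLIPR) across increasing analog concentrations. Untransfected HEK293 cells serve as control.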

Rodentolepis nana [7] = test: Anti-cestodal activity against Hymenolepis nana infected in CF1/W74 mouse assessed as reduction in parasitic flatworms at 25 mg/kg relative to control; format: functional; parameters: scale not given: the % may be the effect or the level left
Schistosoma mansoni [8] = test: Antischistosomal activity against Schistosoma mansoni assessed as maximal effect at <= 3.2 uM; format: functional, organism-based
Schistosoma mansoni [9] = test: Antischistosomal activity against Schistosoma mansoni infected in CF1/W74 mouse assessed as reduction in parasitic flatworms viability at 50 mg/kg administered for 5 days relative to control; format: functional; conditions: time 5 day
[10] = system: Echinococcus multilocularis; test: Anthelmintic activity against Echinococcus multilocularis MB17 protoscoleces assessed as increase in contraction at 1 uM by live cell imaging analysis; format: functional, organism-based
[11] = system: Echinococcus multilocularis; test: Anthelmintic activity against Echinococcus multilocularis MB17 protoscoleces assessed as reduction in motility measured after 24 hrs by live cell imaging analysis; format: functional, organism-based
Method in brief: (§1)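 E. multilocularis protoscoleces incubated ex vivo across a concentration range. Motility scored at 0.5, 12 and 24 h and expressed as % of DMSO vehicle control (mean ± SEM). IC50 taken from concentration–response curves at each time point.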

[12] = system: Echinococcus multilocularis; test: Anthelmintic activity against Echinococcus multilocularis MB17 protoscoleces assessed as reduction in motility at 0.001 to 100 uM measured after 0.5 hrs by live cell imaging analysis; format: functional, organism-based; conditions: dose 0.001-100 µM; method in brief: as §1
[13] = Selectivity ratio of EC50 for activation of Schistosoma mansoni in TRPM binding site of PZQ expressed in HEK293 cells to EC50 for activation of Echinococcus granulosus in TRPM binding site of PZQ expressed in HEK293 cells; format: cell-based
[14] = Selectivity ratio of EC50 for activation of Schistosoma mansoni in TRPM binding site of PZQ expressed in HEK293 cells to EC50 for activation of Mesocestoides corti in TRPM binding site of PZQ expressed in HEK293 cells; format: cell-based
[15] = system: Echinococcus multilocularis; test: Induction of morphological changes in Echinococcus multilocularis MB17 protoscoleces assessed as increase in contraction at 100 uM by cestode motility assay; format: functional, organism-based
[16] = system: Echinococcus multilocularis; test: Anthelmintic activity against Echinococcus multilocularis MB17 protoscoleces assessed as increase in contraction at 30 uM by live cell imaging analysis; format: functional, organism-based
[17] = Echinococcus granulosus, HEK293, read-out: EC50
[18] = Mesocestoides corti, HEK293, read-out: EC50

| SMILES | Activity (Schistosoma mansoni [1]) | Activity (Schistosoma mansoni [2]; time 5 day) [%] | Activity (Rodentolepis nana [3]) [%] | EC50 ([4]; hek293) | Activity (Rodentolepis nana [7]) [%] | EC50 [5, 17] [µM] | EC50 [6, 18] [µM] | further results |
| --- | --- | --- | --- | --- | --- | --- | --- | --- |
| O=C(c1ccc([N+](=O)[O-])cc1)N1CC(=O)N2CCc3ccccc3C2C1 (centres undefined) | inactive | <90 | 100 | Not Active | – | – | – | EC50 ([5]; hek293): Not Active; EC50 ([6]; hek293): Not Active |
| CNc1ccc(C(=O)N2CC(=O)N3CCc4ccccc4C3C2)cc1 (centres undefined) | inactive | 100 | – | Not Active | 100 | > 100 | > 100 | – |
| O=C(C1CCCCC1)N1CC(=O)N2CCc3ccccc3C2C1 (racemic) [PRAZIQUANTEL] | – | – | – | – | 100 | – | 0.12 | Activity (Schistosoma mansoni [8]): Active; Activity (Schistosoma mansoni [9]): 100%; Activity [10]: Active; Activity [11]: Active; Activity [12]: Active |
| O=C(c1cccnc1)N1CC(=O)N2CCc3ccccc3C2C1 (racemic) | Active | <90 | – | Not Active | 100 | 2.3 | 5.3 | – |
| CN(C)c1ccc(C(=O)N2CC(=O)N3CCc4ccccc4C3C2)cc1 (centres undefined) | inactive | 100 | – | Not Active | 100 | – | – | EC50 ([5]; hek293): Not Active; EC50 ([6]; hek293): Not Active |
| Nc1ccc(C(=O)N2CC(=O)N3CCc4ccccc4C3C2)cc1 (centres undefined) | Active | 100 | – | – | 100 | 0.96 | 0.8 | Ratio EC50 [13]: 8; Ratio EC50 [14]: 8 |
| O=C(C1CC1)N1CC(=O)N2CCc3ccccc3C2C1 (centres undefined) | inactive | <90 | 100 | Not Active | – | 53 | 65 | – |
| O=C(C1CCCCC1)N1CC(=O)N2CCc3ccccc3[C@@H]2C1 [PRAZIQUANTEL, (R)-] | – | – | – | – | 100 | – | 0.08 | Activity (Schistosoma mansoni [8]): Active; Activity (Schistosoma mansoni [9]): 100% |
| O=C(c1cccnc1)N1CC(=O)N2CCc3ccccc3[C@H]2C1 | inactive | – | 100 | Not Active | – | 22 | 16 | Activity (Schistosoma mansoni [2]; time 5.0 day): inactive; Activity [15]: Active; Activity [12]: Active |
| O=C(C1CCCCC1)N1CC(=O)N2CCc3ccccc3[C@H]2C1 | Active | >90 | 100 | – | – | – | 1.23 | – |
| N[C@H]1CC[C@@H](C(=O)N2CC(=O)N3CCc4ccccc4C3C2)CC1 (some centres undefined) | inactive | – | <90 | Not Active | – | > 100 | > 100 | Activity (Schistosoma mansoni [2]; time 5.0 day): inactive |
| O=C(c1cccnc1)N1CC(=O)N2CCc3ccccc3[C@@H]2C1 | inactive | 100 | – | – | 100 | 1.4 | 0.98 | EC50 ([4]; Schistosoma mansoni, HEK293, read-out: EC50): > 100 µM; Activity [16]: Active; Activity [12]: Active |
